Test results published in ChEMBL document CHEMBL1799931, “Synthesis, evaluation and metabolic studies of radiotracers containing a 4-(4-[18F]-fluorobenzyl)piperidin-1-yl moiety for the PET imaging of NR2B NMDA receptors” (Eur J Med Chem, 2011).

What was measured:
Thymus = experiment: Biodistribution in Sprague-Dawley rat thymus at 3.2 to 18.6 MBq, iv after 120 mins by micro PET analysis; type: ADME, organism-based; details: in vivo, 2 h
How it was run: (§1)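 Male Sprague-Dawley rats (235-310 g) under isoflurane got 18F radiotracer (3.2-18.6 MBq) by tail-vein catheter, n = 3. Dynamic microPET scan for 120 min, then ex vivo tissue counting at 120 min post-injection. Values are %ID/g ± SEM.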

Brain = experiment: Biodistribution in Sprague-Dawley rat brain at 3.2 to 18.6 MBq, iv after 120 mins by micro PET analysis; type: ADME, organism-based; details: in vivo, 2 h; how it was run: as §1
Spleen = experiment: Biodistribution in Sprague-Dawley rat spleen at 3.2 to 18.6 MBq, iv after 120 mins by micro PET analysis; type: ADME, organism-based; details: in vivo, 2 h; how it was run: as §1
Hippocampus = experiment: Biodistribution in Sprague-Dawley rat hippocampus at 3.2 to 18.6 MBq, iv after 120 mins by micro PET analysis; details: in vivo, 2 h
Pancreas = experiment: Biodistribution in Sprague-Dawley rat pancreas at 3.2 to 18.6 MBq, iv after 120 mins by micro PET analysis; type: ADME, organism-based; details: in vivo, 2 h; how it was run: as §1
Bone = experiment: Biodistribution in Sprague-Dawley rat bone at 3.2 to 18.6 MBq, iv after 120 mins by micro PET analysis; type: ADME, organism-based, Bone element; details: in vivo, 2 h; how it was run: as §1
Intestine = experiment: Biodistribution in Sprague-Dawley rat intestine at 3.2 to 18.6 MBq, iv after 120 mins by micro PET analysis; type: ADME, organism-based; details: in vivo, 2 h; how it was run: as §1
Heart = experiment: Biodistribution in Sprague-Dawley rat heart at 3.2 to 18.6 MBq, iv after 120 mins by micro PET analysis; type: ADME, organism-based; details: in vivo, 2 h; how it was run: as §1
Rattus norvegicus [1] = experiment: Biodistribution in Sprague-Dawley rat cartilage at 3.2 to 18.6 MBq, iv after 120 mins by micro PET analysis; type: ADME, organism-based, Cartilage tissue; details: in vivo, 2 h; how it was run: as §1
Liver [2] = experiment: Biodistribution in Sprague-Dawley rat liver at 3.2 to 18.6 MBq, iv after 120 mins by micro PET analysis; type: ADME, organism-based; details: in vivo, 2 h; how it was run: as §1
Rattus norvegicus [3] = experiment: Biodistribution in Sprague-Dawley rat bladder at 3.2 to 18.6 MBq, iv after 120 mins by micro PET analysis; type: ADME, organism-based, Urinary bladder; details: in vivo, 2 h; how it was run: as §1
[4] = Metabolic stability in Sprague-Dawley rat plasma assessed as half life by radio thin layer chromatography analysis; type: ADME, cell-free
How it was run: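 Anesthetized male Sprague-Dawley rats (235-330 g) given radiotracer (3.2-15.1 MBq). Femoral arterial blood was sampled over 90 min and plasma gamma-counted. Plasma was diluted with acetonitrile, centrifuged and run on silica radio-TLC with cold reference, giving parent and radiometabolite fractions.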

Kidney = experiment: Biodistribution in Sprague-Dawley rat kidney at 3.2 to 18.6 MBq, iv after 120 mins by micro PET analysis; type: ADME, organism-based; details: in vivo, 2 h; how it was run: as §1
Lung = experiment: Biodistribution in Sprague-Dawley rat lung at 3.2 to 18.6 MBq, iv after 120 mins by micro PET analysis; type: ADME, organism-based; details: in vivo, 2 h; how it was run: as §1
[5] = Biodistribution in Sprague-Dawley rat fat at 3.2 to 18.6 MBq, iv after 120 mins by micro PET analysis; type: ADME, organism-based, Adipose tissue; details: in vivo, 2 h; how it was run: as §1
[6] = Biodistribution in Sprague-Dawley rat urine at 3.2 to 18.6 MBq, iv after 120 mins by micro PET analysis; type: ADME, organism-based; details: in vivo, 2 h; how it was run: as §1
Cerebellum = experiment: Biodistribution in Sprague-Dawley rat cerebellum at 3.2 to 18.6 MBq, iv after 120 mins by micro PET analysis; details: in vivo, 2 h
Muscle tissue = experiment: Biodistribution in Sprague-Dawley rat muscle at 3.2 to 18.6 MBq, iv after 120 mins by micro PET analysis; type: ADME, organism-based; details: in vivo, 2 h; how it was run: as §1
[7] = molecular target: Glutamate NMDA receptor; GRIN1/GRIN2A (Homo sapiens) (UniProt Q05586+Q12879); experiment: Antagonist activity against NR1a/NR2A receptor transfected in human HEK293 cells assessed as inhibition of NMDA-induced Ca2+ influx at 10 uM; type: functional, cell-based
How it was run: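 HEK293 cells co-transfected 1:1 with NR1-1a plus NR2A-GFP or NR2B-GFP, D-APV (100 µM) after transfection, used at 24 h. Cells loaded with Fura-2/AM 45 min at 37 °C, then held in HBBSS with glycine, pH 7.45, at room temperature under perfusion. NMDA 100 µM for 30 s; ligands applied 60 s before and during.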

Mus musculus = experiment: Analgesic activity in po dosed mouse assessed as licking behavior measured after 20 to 25 mins by formalin test; type: functional, organism-based; details: Mus musculus, po; read-out: ED50
[8] = Inhibition of alpha-adrenergic receptor
[9] = molecular target: Glutamate NMDA receptor; GRIN1/GRIN2B (Homo sapiens, UniProt Q05586+Q13224); experiment: Antagonist activity against NR1a/NR2B receptor transfected in human HEK293 cells assessed as inhibition of NMDA-induced Ca2+ influx; type: functional, cell-based
Glutamate NMDA receptor; GRIN1/GRIN2B, sequence (Q13224 whole entry, other chains not shown): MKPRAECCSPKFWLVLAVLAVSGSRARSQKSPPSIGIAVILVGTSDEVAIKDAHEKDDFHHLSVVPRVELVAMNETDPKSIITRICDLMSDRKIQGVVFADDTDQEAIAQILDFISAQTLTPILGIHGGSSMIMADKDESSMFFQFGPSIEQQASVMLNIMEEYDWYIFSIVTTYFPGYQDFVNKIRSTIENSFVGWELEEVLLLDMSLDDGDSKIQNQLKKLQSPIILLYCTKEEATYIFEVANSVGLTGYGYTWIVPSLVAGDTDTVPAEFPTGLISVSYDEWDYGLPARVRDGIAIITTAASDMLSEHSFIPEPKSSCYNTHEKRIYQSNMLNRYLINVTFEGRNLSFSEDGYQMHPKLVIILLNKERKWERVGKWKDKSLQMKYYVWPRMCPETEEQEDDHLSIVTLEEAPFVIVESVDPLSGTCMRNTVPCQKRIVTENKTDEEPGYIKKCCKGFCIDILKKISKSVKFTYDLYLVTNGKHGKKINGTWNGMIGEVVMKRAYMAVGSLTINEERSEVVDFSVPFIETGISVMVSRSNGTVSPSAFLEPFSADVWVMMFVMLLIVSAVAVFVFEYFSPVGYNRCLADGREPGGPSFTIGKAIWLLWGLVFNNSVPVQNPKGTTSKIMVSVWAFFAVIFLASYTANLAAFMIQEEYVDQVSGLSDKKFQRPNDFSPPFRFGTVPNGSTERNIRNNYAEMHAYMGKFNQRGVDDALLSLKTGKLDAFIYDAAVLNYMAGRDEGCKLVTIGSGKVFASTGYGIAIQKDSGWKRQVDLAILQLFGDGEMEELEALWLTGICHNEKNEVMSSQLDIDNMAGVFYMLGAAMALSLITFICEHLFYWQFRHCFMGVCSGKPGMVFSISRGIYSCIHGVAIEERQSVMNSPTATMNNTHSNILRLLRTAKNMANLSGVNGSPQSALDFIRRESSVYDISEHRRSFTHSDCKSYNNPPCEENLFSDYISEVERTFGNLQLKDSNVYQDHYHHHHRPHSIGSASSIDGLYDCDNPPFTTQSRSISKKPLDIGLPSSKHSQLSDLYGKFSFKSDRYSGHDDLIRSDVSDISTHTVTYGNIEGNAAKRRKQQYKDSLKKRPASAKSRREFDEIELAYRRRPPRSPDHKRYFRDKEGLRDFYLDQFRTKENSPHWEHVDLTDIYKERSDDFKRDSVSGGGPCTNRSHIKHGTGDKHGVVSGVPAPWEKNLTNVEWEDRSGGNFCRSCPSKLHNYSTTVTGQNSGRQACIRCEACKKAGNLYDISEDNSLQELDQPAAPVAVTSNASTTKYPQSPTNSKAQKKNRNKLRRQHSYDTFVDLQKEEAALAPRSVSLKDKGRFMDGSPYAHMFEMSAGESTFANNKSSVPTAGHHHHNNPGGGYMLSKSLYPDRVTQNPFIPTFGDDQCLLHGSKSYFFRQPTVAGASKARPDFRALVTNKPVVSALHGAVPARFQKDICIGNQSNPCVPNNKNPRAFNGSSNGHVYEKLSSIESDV

Liver [10] = experiment: Metabolic stability of the compound in rat liver homogenate after 30 mins; type: ADME, tissue-based; details: tissue homogenate, 0.5 h
How it was run: (§2)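 Rat plasma or liver homogenate (0.450 mL) spiked with ligand at 5-200 mg/L. Samples were deproteinized with acetonitrile immediately or after 30 min at 37 °C, then analysed by HPLC in triplicate injections.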

[11] = molecular target: Voltage-gated inwardly rectifying potassium channel KCNH2 (Homo sapiens, UniProt Q12809); experiment: Inhibition of human ERG potassium channel
Voltage-gated inwardly rectifying potassium channel KCNH2, sequence (Q12809 whole entry): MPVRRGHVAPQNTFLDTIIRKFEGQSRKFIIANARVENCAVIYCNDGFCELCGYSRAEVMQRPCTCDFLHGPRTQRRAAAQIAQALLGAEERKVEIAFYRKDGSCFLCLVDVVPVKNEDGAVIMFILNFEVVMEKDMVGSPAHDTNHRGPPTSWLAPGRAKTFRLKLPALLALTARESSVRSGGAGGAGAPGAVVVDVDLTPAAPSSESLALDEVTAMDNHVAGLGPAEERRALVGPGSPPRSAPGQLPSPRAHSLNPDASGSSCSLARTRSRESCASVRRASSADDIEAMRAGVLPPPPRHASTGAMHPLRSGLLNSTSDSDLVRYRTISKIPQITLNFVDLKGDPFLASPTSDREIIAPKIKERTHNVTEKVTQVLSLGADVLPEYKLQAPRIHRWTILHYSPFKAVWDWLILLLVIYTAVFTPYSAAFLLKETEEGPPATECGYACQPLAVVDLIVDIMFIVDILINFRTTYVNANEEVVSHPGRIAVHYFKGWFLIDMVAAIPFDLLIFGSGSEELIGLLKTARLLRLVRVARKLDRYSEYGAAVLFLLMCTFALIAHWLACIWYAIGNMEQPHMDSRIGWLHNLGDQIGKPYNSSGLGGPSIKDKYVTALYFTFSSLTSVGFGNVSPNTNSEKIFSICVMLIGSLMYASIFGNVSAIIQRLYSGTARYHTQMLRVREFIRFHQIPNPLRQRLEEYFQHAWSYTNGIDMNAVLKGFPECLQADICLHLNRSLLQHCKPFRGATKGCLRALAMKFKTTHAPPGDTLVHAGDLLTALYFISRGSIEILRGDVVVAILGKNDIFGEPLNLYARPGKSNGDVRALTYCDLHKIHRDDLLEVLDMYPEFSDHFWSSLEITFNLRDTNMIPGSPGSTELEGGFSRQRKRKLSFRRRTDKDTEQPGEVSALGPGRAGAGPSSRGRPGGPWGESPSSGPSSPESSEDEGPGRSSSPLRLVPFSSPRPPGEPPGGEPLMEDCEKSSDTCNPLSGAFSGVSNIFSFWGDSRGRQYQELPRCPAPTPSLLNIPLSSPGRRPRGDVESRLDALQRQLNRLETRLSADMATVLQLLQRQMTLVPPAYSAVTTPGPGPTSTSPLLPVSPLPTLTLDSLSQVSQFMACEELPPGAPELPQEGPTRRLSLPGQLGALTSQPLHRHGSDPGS

Plasma = experiment: Metabolic stability of the compound in rat plasma after 30 mins; type: ADME, cell-free; details: 0.5 h; how it was run: as §2

| Compound | Drug uptake (Thymus) [% ID/g] | Drug uptake (Brain) [% ID/g] | Drug uptake (Spleen) [% ID/g] | Drug uptake (Hippocampus) [% ID/g] | Drug uptake (Pancreas) [% ID/g] | Drug uptake (Bone) [% ID/g] | Drug uptake (Intestine) [% ID/g] | Drug uptake (Heart) [% ID/g] | Drug uptake (Liver [2]) [% ID/g] | Drug uptake (Rattus norvegicus [3]) [% ID/g] | half-life [4] [min] | Drug uptake (Kidney) [% ID/g] | Drug uptake (Lung) [% ID/g] | Drug uptake [5] [% ID/g] | Drug uptake [6] [% ID/g] | Drug uptake (Cerebellum) [% ID/g] | Drug uptake (Muscle tissue) [% ID/g] | inhibition [7] [%] | also measured |
| --- | --- | --- | --- | --- | --- | --- | --- | --- | --- | --- | --- | --- | --- | --- | --- | --- | --- | --- | --- |
| O=C(Nc1ccc2[nH]c(=O)oc2c1)C(=O)N1CCC(Cc2ccc([18F])cc2)CC1 | 0.057 | 0.054 | 0.169 | 0.064 | 0.08 | 0.397 | 0.107 | 0.076 | 1.365 | 0.175 | 50 | 0.377 | 0.132 | 0.056 | 3.237 | 0.046 | 0.069 | – | Drug uptake (Rattus norvegicus [1]): 0.776 % ID/g |
| Oc1ccc2[nH]c(CN3CCC(Cc4ccc([18F])cc4)CC3)nc2c1 | 0.225 | 0.035 | 0.305 | 0.037 | 0.391 | 1.576 | 0.188 | 0.068 | 2.255 | 0.373 | 35 | 0.384 | 0.445 | 0.098 | 1.327 | 0.035 | 0.044 | – | – |
| O=C(Nc1ccc2nc(O)oc2c1)C(=O)N1CCC(Cc2ccc(F)cc2)CC1 [RADIPRODIL] | – | – | – | – | – | – | – | – | – | – | – | – | – | – | – | – | – | 10.1 | ED50 (Mus musculus): 7.7 mg/kg |

The next lines start with results.

| Drug uptake (Thymus) [% ID/g] | Drug uptake (Brain) [% ID/g] | Drug uptake (Spleen) [% ID/g] | Drug uptake (Hippocampus) [% ID/g] | Drug uptake (Pancreas) [% ID/g] | Drug uptake (Bone) [% ID/g] | Drug uptake (Intestine) [% ID/g] | Drug uptake (Heart) [% ID/g] | Drug uptake (Liver [2]) [% ID/g] | Drug uptake (Rattus norvegicus [3]) [% ID/g] | half-life [4] [min] | Drug uptake (Kidney) [% ID/g] | Drug uptake (Lung) [% ID/g] | Drug uptake [5] [% ID/g] | Drug uptake [6] [% ID/g] | Drug uptake (Cerebellum) [% ID/g] | Drug uptake (Muscle tissue) [% ID/g] | inhibition [7] [%] | Compound | also measured |
| --- | --- | --- | --- | --- | --- | --- | --- | --- | --- | --- | --- | --- | --- | --- | --- | --- | --- | --- | --- |
| – | – | – | – | – | – | – | – | – | – | – | – | – | – | – | – | – | 22.3 | CC(C(O)c1ccc(O)cc1)N1CCC(Cc2ccccc2)CC1 (centres undefined) | – |
| – | – | – | – | – | – | – | – | – | – | – | – | – | – | – | – | – | 10.5 | Oc1ccc2[nH]c(CN3CCC(Cc4ccc(F)cc4)CC3)nc2c1 | IC50 [8]: 620 nM; IC50 [9]: 47.3 nM; Stability (Liver [10]): Stable; IP [11]: 500 nM; Stability (Plasma): Stable |
